Measured values: ChEMBL document CHEMBL3792365, “Dioxol and dihydrodioxin analogs of 2- and 3-phenylacetonitriles as potent anti-cancer agents with nanomolar activity against a variety of human cancer cells” (2016)

What was measured:
Type in all cases: functional
[1] = Growth inhibition of human UACC62 cells after 48 hrs by sulforhodamine B assay; conditions: UACC-62, 48 h
Summary of the method: (§1)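 Five-dose testing across the 60-line human tumour cell panel. GI50 is the drug concentration that gives a 50% reduction in net protein increase relative to control cells.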

[2] = Growth inhibition of human LOXIMVI cells after 48 hrs by sulforhodamine B assay; conditions: LOX IMVI
Summary of the method: (§2)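 Five-dose testing against a 60-line human tumor cell panel. GI50 is the drug concentration giving a 50% reduction in net protein increase relative to untreated control cells.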

[3] = Growth inhibition of human SF295 cells after 48 hrs by sulforhodamine B assay; conditions: SF-295, 48 h
Summary of the method: (§3)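 Five-dose concentration series run across a panel of 60 human tumour cell lines. GI50 is taken as the drug concentration giving a 50% reduction in net protein increase relative to untreated control cells.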

[4] = Growth inhibition of human OVCAR4 cells after 48 hrs by sulforhodamine B assay; conditions: OVCAR-4, 48 h; summary of the method: as §3
MDA-MB-231 = experiment: Growth inhibition of human MDA-MB-231 cells after 48 hrs by sulforhodamine B assay; conditions: MDA-MB-231, 48 h; summary of the method: as §2
[5] = Growth inhibition of human SNB19 cells after 48 hrs by sulforhodamine B assay; conditions: SNB-19, 48 h; summary of the method: as §3
[6] = Growth inhibition of human SW620 cells after 48 hrs by sulforhodamine B assay; conditions: SW-620, 48 h; summary of the method: as §3
[7] = Growth inhibition of human HOP62 cells after 48 hrs by sulforhodamine B assay; conditions: HOP-62, 48 h; summary of the method: as §2
[8] = Growth inhibition of human Hs 578T cells after 48 hrs by sulforhodamine B assay; summary of the method: as §2
[9] = Growth inhibition of human HCT15 cells after 48 hrs by sulforhodamine B assay; conditions: HCT-15, 48 h; summary of the method: as §2
[10] = Growth inhibition of human HCC2998 cells after 48 hrs by sulforhodamine B assay; conditions: HCC 2998, 48 h; summary of the method: as §2
A498 = experiment: Growth inhibition of human A498 cells after 48 hrs by sulforhodamine B assay; conditions: A498, 48 h; summary of the method: as §2
MCF7 = experiment: Growth inhibition of human MCF7 cells after 48 hrs by sulforhodamine B assay; conditions: MCF7, 48 h; summary of the method: as §2
[11] = Growth inhibition of human HOP92 cells after 48 hrs by sulforhodamine B assay; conditions: HOP-92, 48 h; summary of the method: as §2
[12] = Growth inhibition of human SF539 cells after 48 hrs by sulforhodamine B assay; conditions: SF-539, 48 h; summary of the method: as §3
SR = experiment: Growth inhibition of human SR cells after 48 hrs by sulforhodamine B assay; summary of the method: as §3
SK-MEL-28 = experiment: Growth inhibition of human SK-MEL-28 cells after 48 hrs by sulforhodamine B assay; conditions: SK-MEL-28, 48 h; summary of the method: as §3
[13] = Growth inhibition of human SF268 cells after 48 hrs by sulforhodamine B assay; conditions: SF-268, 48 h; summary of the method: as §3
[14] = Growth inhibition of human UO31 cells after 48 hrs by sulforhodamine B assay; conditions: UO-31, 48 h; summary of the method: as §1
CCRF-CEM = experiment: Growth inhibition of human CCRF-CEM cells after 48 hrs by sulforhodamine B assay; summary of the method: as §2
[15] = Growth inhibition of human MOLT4 cells after 48 hrs by sulforhodamine B assay; conditions: MOLT-4, 48 h; summary of the method: as §3
KM12 = experiment: Growth inhibition of human KM12 cells after 48 hrs by sulforhodamine B assay; conditions: KM12, 48 h; summary of the method: as §2
NCI-H522 = experiment: Growth inhibition of human NCI-H522 cells after 48 hrs by sulforhodamine B assay; conditions: NCI-H522, 48 h; summary of the method: as §3
M14 = experiment: Growth inhibition of human M14 cells after 48 hrs by sulforhodamine B assay; conditions: M14, 48 h; summary of the method: as §2
[16] = Growth inhibition of human COLO205 cells after 48 hrs by sulforhodamine B assay; conditions: COLO 205, 48 h; summary of the method: as §2
A549 = experiment: Growth inhibition of human A549/ATCC cells after 48 hrs by sulforhodamine B assay; conditions: A549, 48 h; summary of the method: as §2
[17] = Growth inhibition of human DU145 cells after 48 hrs by sulforhodamine B assay; conditions: DU-145, 48 h; summary of the method: as §2
SK-MEL-2 = experiment: Growth inhibition of human SK-MEL-2 cells after 48 hrs by sulforhodamine B assay; conditions: SK-MEL-2, 48 h; summary of the method: as §3
HT-29 = experiment: Growth inhibition of human HT-29 cells after 48 hrs by sulforhodamine B assay; conditions: HT-29, 48 h; summary of the method: as §2
MDA-MB-468 = experiment: Growth inhibition of human MDA-MB-468 cells after 48 hrs by sulforhodamine B assay; conditions: MDA-MB-468, 48 h; summary of the method: as §2
[18] = Growth inhibition of human SKOV3 cells after 48 hrs by sulforhodamine B assay; conditions: SK-OV-3, 48 h; summary of the method: as §3
[19] = Growth inhibition of human HCT116 cells after 48 hrs by sulforhodamine B assay; conditions: HCT-116, 48 h; summary of the method: as §2
[20] = Growth inhibition of human RPMI8226 cells after 48 hrs by sulforhodamine B assay; conditions: RPMI-8226, 48 h; summary of the method: as §3
[21] = Growth inhibition of human PC3 cells after 48 hrs by sulforhodamine B assay; conditions: PC-3, 48 h; summary of the method: as §3
NCI-H23 = experiment: Growth inhibition of human NCI-H23 cells after 48 hrs by sulforhodamine B assay; conditions: NCI-H23, 48 h; summary of the method: as §3
MDA-MB-435 = experiment: Growth inhibition of human MDA-MB-435 cells after 48 hrs by sulforhodamine B assay; conditions: MDA-MB-435, 48 h; summary of the method: as §2
[22] = Growth inhibition of human NCI-ADR-RES cells after 48 hrs by sulforhodamine B assay; summary of the method: as §3
U-251 = experiment: Growth inhibition of human U251 cells after 48 hrs by sulforhodamine B assay; conditions: U-251, 48 h; summary of the method: as §3
[23] = Growth inhibition of human SNB75 cells after 48 hrs by sulforhodamine B assay; conditions: SNB-75, 48 h; summary of the method: as §3
[24] = Growth inhibition of human IGROV1 cells after 48 hrs by sulforhodamine B assay; conditions: IGROV-1, 48 h; summary of the method: as §2
[25] = Growth inhibition of human HL-60(TB) cells after 48 hrs by sulforhodamine B assay; conditions: HL-60, 48 h
Summary of the method: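 Five-dose study across the 60-cell human tumour panel. GI50 is the drug concentration giving a 50% reduction in net protein increase relative to control cells.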

ACHN = experiment: Growth inhibition of human ACHN cells after 48 hrs by sulforhodamine B assay; summary of the method: as §2
SK-MEL-5 = experiment: Growth inhibition of human SK-MEL-5 cells after 48 hrs by sulforhodamine B assay; conditions: SK-MEL-5, 48 h; summary of the method: as §3
[26] = Growth inhibition of human OVCAR3 cells after 48 hrs by sulforhodamine B assay; conditions: OVCAR-3, 48 h; summary of the method: as §3
[27] = Growth inhibition of human Caki1 cells after 48 hrs by sulforhodamine B assay; conditions: CAKI-1, 48 h; summary of the method: as §2
786-0 = experiment: Growth inhibition of human 786-0 cells after 48 hrs by sulforhodamine B assay; conditions: 786-0, 48 h; summary of the method: as §2

For `COc1ccc(/C=C/c2cc(OC)c(OC)c(OC)c2)cc1`, the GI50 [1] was 2.37 µM, the GI50 [2] was 4.89 µM and the GI50 [3] was 2.18 µM. The GI50 [4] was 4 µM, the GI50 (MDA-MB-231) was 3.74 µM and the GI50 [5] was 4.85 µM. The GI50 [6] was 2.07 µM, the GI50 [7] was 3.14 µM and the GI50 [8] was 3.09 µM. The GI50 [9] was 2.82 µM, the GI50 [10] was 3.59 µM and the GI50 (A498) was 0.74 µM. For the same molecule, the GI50 (MCF7) was 1.66 µM, the GI50 [11] was 7.23 µM and the GI50 [12] was 2.18 µM. It also gave a GI50 (SR) of 3.93 µM, a GI50 (SK-MEL-28) of 3.86 µM and a GI50 [13] of 7.59 µM. The GI50 [14] was 3.69 µM, the GI50 (CCRF-CEM) was 2.89 µM and the GI50 [15] was 3.22 µM. It also gave a GI50 (KM12) of 3.63 µM, a GI50 (NCI-H522) of 3.7 µM and a GI50 (M14) of 2.81 µM. For the same molecule, the GI50 [16] was 2.07 µM, the GI50 (A549) was 3.7 µM and the GI50 [17] was 4.23 µM. For the same molecule, the GI50 (SK-MEL-2) was 3.95 µM, the GI50 (HT-29) was 2.32 µM and the GI50 (MDA-MB-468) was 2.22 µM. For the same molecule, the GI50 [18] was 3.34 µM, the GI50 [19] was 3.23 µM and the GI50 [20] was 6.42 µM. For the same molecule, the GI50 [21] was 3.22 µM, the GI50 (NCI-H23) was 3.37 µM and the GI50 (MDA-MB-435) was 1.04 µM. It also gave a GI50 [22] of 3.01 µM, a GI50 (U-251) of 3.07 µM and a GI50 [23] of 1.88 µM. It also gave a GI50 [24] of 5.29 µM, a GI50 [25] of 3.14 µM and a GI50 (ACHN) of 4.51 µM. The GI50 (SK-MEL-5) was 2.5 µM, the GI50 [26] was 3.45 µM and the GI50 [27] was 3 µM. It also gave a GI50 (786-0) of 5.42 µM.
